Measured values as given in ChEMBL document CHEMBL4732199, “Potent and orally bioavailable CDK8 inhibitors: Design, synthesis, structure-activity relationship analysis and biological evaluation” (Eur J Med Chem, 2021).
The source made the active and inactive calls. The rule behind the calls is not given here.

What was measured:
[1] = biological target: CDK18/Cyclin Y (Homo sapiens) (UniProt Q07002+Q8ND76); assay: Inhibition of CDK18/Cyclin Y (unknown origin) at 1 uM; type: protein-complex assay
Procedure, shortened: (§1)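 Residual activity of each kinase with compound at 1 µM, measured in a contracted radioisotope-based kinase profiling assay and expressed as % kinase activity remaining.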

[2] = biological target: Cyclin-Y/Cyclin-dependent kinase 16 (Homo sapiens) (UniProt Q00536+Q8ND76); assay: Inhibition of CDK16/Cyclin Y (unknown origin) at 1 uM; type: protein-complex assay; procedure, shortened: as §1
[3] = biological target: T1, Cyclin-dependent kinase 5/CDK5 activator 1 (Homo sapiens) (UniProt Q00535+Q15078); assay: Inhibition of CDK5/p35 (unknown origin) at 1 uM; type: protein-complex assay; procedure, shortened: as §1
T1 sequence (Q00535 whole entry): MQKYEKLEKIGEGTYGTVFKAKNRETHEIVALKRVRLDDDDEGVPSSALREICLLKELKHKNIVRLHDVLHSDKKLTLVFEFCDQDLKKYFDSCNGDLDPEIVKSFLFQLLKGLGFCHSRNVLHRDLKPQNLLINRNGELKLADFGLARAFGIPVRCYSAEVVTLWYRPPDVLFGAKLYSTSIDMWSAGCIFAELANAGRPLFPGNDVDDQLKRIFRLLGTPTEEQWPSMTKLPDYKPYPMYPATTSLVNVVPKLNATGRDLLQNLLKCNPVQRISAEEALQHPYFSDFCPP
T1 sequence (Q15078 99-307 partner limits assumed): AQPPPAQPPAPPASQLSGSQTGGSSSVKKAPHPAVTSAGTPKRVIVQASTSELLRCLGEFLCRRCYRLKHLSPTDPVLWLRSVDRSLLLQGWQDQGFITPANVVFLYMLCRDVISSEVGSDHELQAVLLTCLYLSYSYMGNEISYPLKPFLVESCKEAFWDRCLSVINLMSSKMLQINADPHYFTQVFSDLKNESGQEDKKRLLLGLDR

[4] = biological target: T1, Cyclin-dependent kinase 5/CDK5 activator 1 (Homo sapiens); assay: Inhibition of CDK5/p25 (unknown origin) at 1 uM; type: protein-complex assay; procedure, shortened: as §1
[5] = biological target: Cyclin-dependent kinase 4/cyclin D1 (Homo sapiens) (UniProt P11802+P24385); assay: Inhibition of CDK4/cyclin-D1 (unknown origin) at 1 uM; type: protein-complex assay; procedure, shortened: as §1
[6] = biological target: CDK3/Cyclin E (Homo sapiens) (UniProt P24864+Q00526); assay: Inhibition of CDK3/cyclin-E (unknown origin) at 1 uM; type: protein-complex assay; procedure, shortened: as §1
CDK3/Cyclin E (Homo sapiens), sequence (P24864 whole entry, looked up): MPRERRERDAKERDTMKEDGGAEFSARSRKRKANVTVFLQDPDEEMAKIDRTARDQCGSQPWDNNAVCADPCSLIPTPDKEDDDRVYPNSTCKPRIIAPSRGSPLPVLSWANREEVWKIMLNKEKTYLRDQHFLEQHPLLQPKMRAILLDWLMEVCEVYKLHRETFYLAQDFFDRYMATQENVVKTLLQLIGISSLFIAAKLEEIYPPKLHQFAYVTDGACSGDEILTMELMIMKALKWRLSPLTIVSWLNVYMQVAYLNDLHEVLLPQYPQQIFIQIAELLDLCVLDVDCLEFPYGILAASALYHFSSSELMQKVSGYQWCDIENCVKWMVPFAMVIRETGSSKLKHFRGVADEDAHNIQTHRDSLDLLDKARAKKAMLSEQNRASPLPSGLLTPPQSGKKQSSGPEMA
CDK3/Cyclin E (Homo sapiens), sequence (Q00526 whole entry, looked up): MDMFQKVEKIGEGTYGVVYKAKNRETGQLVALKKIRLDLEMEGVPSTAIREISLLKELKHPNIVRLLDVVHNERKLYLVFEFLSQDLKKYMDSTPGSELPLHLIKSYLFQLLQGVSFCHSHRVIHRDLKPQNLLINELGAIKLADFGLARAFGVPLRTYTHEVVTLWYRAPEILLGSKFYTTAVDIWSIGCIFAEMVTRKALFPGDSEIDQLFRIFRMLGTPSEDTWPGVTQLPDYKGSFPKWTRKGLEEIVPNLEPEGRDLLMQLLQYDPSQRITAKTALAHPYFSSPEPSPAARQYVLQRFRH

[7] = system: Glycogen synthase kinase-3 alpha (Homo sapiens), P49840 [UNDEFINED MUTATION]; assay: Inhibition of human GSKalpha S449A mutant (2 to 3nd residues) at 1 uM using YRRAAVPPSPSLSRHSSPHQS(p) EDEEE as substrate incubated for 40 mins in presence of [gamma-33P]-ATP by scintillation counting method relative to control
Glycogen synthase kinase-3 alpha (Homo sapiens), P49840 [UNDEFINED MUTATION], sequence (P49840 whole entry, looked up, stated change not applied): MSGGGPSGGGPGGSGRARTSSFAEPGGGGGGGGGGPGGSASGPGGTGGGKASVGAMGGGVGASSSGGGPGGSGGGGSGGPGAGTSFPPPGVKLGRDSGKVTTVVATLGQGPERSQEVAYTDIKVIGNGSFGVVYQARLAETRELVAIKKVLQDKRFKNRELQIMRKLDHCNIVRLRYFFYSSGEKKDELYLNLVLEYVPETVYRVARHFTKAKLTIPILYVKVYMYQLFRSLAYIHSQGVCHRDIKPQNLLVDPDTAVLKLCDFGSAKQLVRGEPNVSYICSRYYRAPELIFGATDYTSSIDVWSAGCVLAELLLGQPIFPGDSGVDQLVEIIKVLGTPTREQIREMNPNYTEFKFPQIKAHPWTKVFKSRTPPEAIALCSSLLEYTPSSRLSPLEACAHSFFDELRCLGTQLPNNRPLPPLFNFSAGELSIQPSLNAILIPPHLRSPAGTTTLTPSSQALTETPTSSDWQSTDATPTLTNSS
Procedure, shortened: (§2)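 Single-point screen of residual kinase activity (%) at 1 µM compound. Run as a contract radiometric [γ-33P]-ATP kinase assay, either the KinaseProfiler service or the HotSpot assay. ATP was set at the experimentally determined Km(ATP) of each kinase.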

[8] = system: Glycogen synthase kinase-3 beta (Homo sapiens), P49841 [UNDEFINED MUTATION]; assay: Inhibition of human GSKbeta H350L mutant (2 to 3nd residues) at 1 uM using YRRAAVPPSPSLSRHSSPHQS(p) EDEEE as substrate incubated for 40 mins in presence of [gamma-33P]-ATP by scintillation counting method relative to control; procedure, shortened: as §2
Glycogen synthase kinase-3 beta (Homo sapiens), P49841 [UNDEFINED MUTATION], sequence (P49841 whole entry, looked up, stated change not applied): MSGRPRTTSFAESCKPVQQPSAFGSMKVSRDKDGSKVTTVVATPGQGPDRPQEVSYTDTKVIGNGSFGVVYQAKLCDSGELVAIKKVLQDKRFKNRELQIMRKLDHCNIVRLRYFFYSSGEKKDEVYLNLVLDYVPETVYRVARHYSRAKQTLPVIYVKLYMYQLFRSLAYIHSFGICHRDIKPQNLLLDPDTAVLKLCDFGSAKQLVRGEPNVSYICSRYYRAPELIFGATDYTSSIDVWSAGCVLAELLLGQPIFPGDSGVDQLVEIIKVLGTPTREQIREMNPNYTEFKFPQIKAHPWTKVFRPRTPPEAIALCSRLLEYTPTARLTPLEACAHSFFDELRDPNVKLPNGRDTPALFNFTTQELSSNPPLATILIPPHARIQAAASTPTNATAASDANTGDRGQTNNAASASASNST

[9] = biological target: Glycogen synthase kinase-3 alpha (Homo sapiens, UniProt P49840); assay: Inhibition of human GSKalpha S449A mutant (2 to 3nd residues) using YRRAAVPPSPSLSRHSSPHQS(p) EDEEE as substrate incubated for 40 mins in presence of [gamma-33P]-ATP by scintillation counting method
Glycogen synthase kinase-3 alpha, sequence (P49840 whole entry): as the sequence (P49840 whole entry, looked up, stated change not applied) above
Procedure, shortened: (§3)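 Outsourced radioisotope (HotSpot) kinase assay run by a contract lab, with ATP at the kinase's Km(ATP). The IC50 was converted to an apparent Ki by the Cheng-Prusoff equation, Ki = IC50/(1+[ATP]/Km(ATP)), using the experimentally determined Km(ATP).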

[10] = biological target: Glycogen synthase kinase-3 beta (Homo sapiens, UniProt P49841); assay: Inhibition of human GSKbeta H350L mutant (2 to 3nd residues) using YRRAAVPPSPSLSRHSSPHQS(p) EDEEE as substrate incubated for 40 mins in presence of [gamma-33P]-ATP by scintillation counting method; procedure, shortened: as §3
Glycogen synthase kinase-3 beta, sequence (P49841 whole entry): as the sequence (P49841 whole entry, looked up, stated change not applied) above

[11] = Inhibition of CYP4501A in human liver microsomes using ethoxyresorufin O-deethylation as substrate by LC-MS/MS analysis
[12] = Tmax in Sprague-Dawley rat at 5 mg/kg, iv measured up to 24 hrs by LC-MS/MS analysis; type: ADME, organism-based; conditions: in vivo
[13] = Clearance in Sprague-Dawley rat at 5 mg/kg, iv measured up to 24 hrs by LC-MS/MS analysis; type: ADME, organism-based; conditions: in vivo
[14] = Toxicity in BALB/c mouse assessed as increase in body weight at 70 mg/kg, po administered once daily for 7 days and measured on day 15 relative to control; type: organism-based; conditions: in vivo, 168 h, time 7 day
[15] = Toxicity in BALB/c mouse assessed as loss of ground substance at 70 mg/kg, po administered once daily for 7 days and measured on day 15; type: organism-based; conditions: in vivo, 168 h, time 7 day
[16] = Toxicity in BALB/c mouse assessed as disordered chondrocyte columns at 70 mg/kg, po administered once daily for 7 days and measured on day 15; type: organism-based; conditions: in vivo, 168 h, time 7 day
[17] = Toxicity in BALB/c mouse assessed as pathological alterations in lung at 70 mg/kg, po administered once daily for 7 days and measured on day 15; type: organism-based; conditions: in vivo, 168 h, time 7 day
[18] = Toxicity in BALB/c mouse assessed as increase in dead splenocytes at 70 mg/kg, po administered once daily for 7 days and measured on day 15 by flow cytometric analysis; type: organism-based; conditions: in vivo, 168 h, time 7 day
[19] = Toxicity in BALB/c mouse assessed as granulocytes at 70 mg/kg, po administered once daily for 7 days and measured on day 15 by flow cytometric analysis; type: organism-based; conditions: in vivo, 168 h, time 7 day
[20] = Toxicity in BALB/c mouse assessed as macrophages at 70 mg/kg, po administered once daily for 7 days and measured on day 15 by flow cytometric analysis; type: organism-based; conditions: in vivo, 168 h, time 7 day
[21] = system: T47D; assay: Growth inhibition human T47D cells after 72 hrs by resazurin or MTT assay; type: functional
Procedure, shortened: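 Tumour cell lines kept in RPMI-1640, DMEM or MEM with 10% FBS at 37 °C, 5% CO2, mycoplasma-free. Exposure lasted 72 h. Viability was read by MTT for adherent solid-tumour lines and by resazurin for suspension leukaemia lines. GI50 came from nonlinear regression, given as mean ± standard deviation of at least two replicates unless stated otherwise.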

[22] = AUC in BALB/c mouse at 2 mg/kg, iv measured up to 24 hrs by LC-MS/MS analysis; conditions: in vivo
[23] = Cmax in BALB/c mouse at 2 mg/kg, iv measured up to 24 hrs by LC-MS/MS analysis; conditions: in vivo
[24] = AUC in BALB/c mouse at 10 mg/kg, po measured up to 24 hrs by LC-MS/MS analysis; conditions: in vivo
[25] = Tmax in BALB/c mouse at 10 mg/kg, po measured up to 24 hrs by LC-MS/MS analysis; conditions: in vivo
[26] = Half life in BALB/c mouse at 2 mg/kg, iv measured up to 24 hrs by LC-MS/MS analysis; conditions: in vivo
[27] = Clearance in BALB/c mouse at 2 mg/kg, iv measured up to 24 hrs by LC-MS/MS analysis; conditions: in vivo
[28] = Half life in BALB/c mouse at 10 mg/kg, po measured up to 24 hrs by LC-MS/MS analysis; conditions: in vivo
[29] = Volume of distribution at steady state in BALB/c mouse at 2 mg/kg, iv measured up to 24 hrs by LC-MS/MS analysis; conditions: in vivo, read-out: Vdss

With O=C1NCCC12CCN(c1c(Cl)cncc1-c1cc3ccccc3o1)CC2 the inhibition [1] was “inactive”, the inhibition [2] was “inactive” and the inhibition [3] was “inactive”. The inhibition [4] was “inactive”, the inhibition [5] was “inactive” and the inhibition [6] was “inactive”. The inhibition [7] was > 50%, the inhibition [8] was > 50% and the Ki [9] was 13 nM. For the same compound, the Ki [10] was 4 nM, the IC50 [11] was 7700 nM and the Tmax [12] was 2.4 min. The clearance [13] was 23.2 mL/min/kg, the Activity [14] was 12% and the Activity [15] was “Toxic”. For the same compound, the Activity [16] was “Toxic”, the Activity [17] was “Non-Toxic” and the Activity [18] was “Non-Toxic”. For the same compound, the Activity [19] was “Non-Toxic”, the Activity [20] was “Non-Toxic” and the GI50 [21] was 16200 nM. It also gave an AUC at 24 h [22] of 1.39 µM·h, a Cmax [23] of 3.44 µM and an AUC at 24 h [24] of 2.3 µM·h. It also gave a Tmax [25] of 25.2 min, a half-life [26] of 20.4 min and a clearance [27] of 63 mL/min/kg. For the same compound, the half-life [28] was 66.6 min and the Vd [29] was 1.99 L/kg.
Cn1cc(-c2ccc(-c3cncc(Cl)c3N3CCC4(CCNC4=O)CC3)cc2)cn1 showed a Ki [9] of 231 nM, a Ki [10] of 345 nM and a Tmax [12] of 4.2 min. The clearance [13] was 20 mL/min/kg, the Activity [17] was “Toxic” and the Activity [18] was “Non-Toxic”. The Activity [19] was “Non-Toxic”, the Activity [20] was “Non-Toxic” and the GI50 [21] was 15000 nM.
